Assay outcomes (PubChem)
Calpain2 inh: blocks pig calpain II enzyme activity; purified calpain II, fluorogenic peptide substrate, 30 min; inhibition, % at 16 µM; actives 0.37% (n = 220,000);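 active = inhibition above about 50%, limit read from the data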
DTT redox prof: compounds producing H2O2 with reducing agent – biochemical, NIH compound library profiling, artefact control for MLSCN library redox annotation, primary screen. DTT-dependent redox cycling H2O2, phenol red/HRP absorbance; 100% = 100 µM peroxide control, 0% = buffer. activation, % at 10 µM. actives 0.03% (n = 200,000). AID 878;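 active = activation of at least 50% relative to the plate's high and low controls in the primary single-dose screen; inactive = activation below 50%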;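 also: compound incubated with DTT at 0.8 mM final as the reducing agent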
Efa HMGR inh: E. faecalis class II HMG-CoA reductase inhibition | purified E. faecalis HMGR, NADPH absorbance 340 nm kinetic | inhibition, % at 10 µM | actives 0.41% (n = 190,000);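 active = inhibition above a set limit, the median over all tested compounds plus 3 SD, cut at about 9.5% in these data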;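 also: enzyme runs in reverse so mevalonate oxidation gives rising NADPH absorbance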
PKD1 inh: blocks activity of human protein kinase D1. PKD1 kinase fluorescence polarization assay. inhibition, % (no concentration beside the values). actives 0.056% (n = 200,000). AID 797; in the data active = inhibition above about 50%
Pf gametocyte: inhibitors of late stage P. falciparum gametocyte viability; P. falciparum stage V gametocytes, ATP luminescence, 24 h; inhibition, % at 10.9 µM; actives 0.065% (n = 150,000);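 active = inhibition above the mean plus 3 SD of compounds within the control limits, set per campaign, cut at about 38% in these data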
Rad51 HR inh: blocks human Rad51 in homologous recombination | AID 1385 | hRad51 DNA strand exchange, fluorescence dequenching | inhibition, % at 10 µM | actives 0.085% (n = 200,000) | Q06609;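 active = inhibition above 40% at the single screening dose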
Target sequence (Q06609 whole entry, looked up): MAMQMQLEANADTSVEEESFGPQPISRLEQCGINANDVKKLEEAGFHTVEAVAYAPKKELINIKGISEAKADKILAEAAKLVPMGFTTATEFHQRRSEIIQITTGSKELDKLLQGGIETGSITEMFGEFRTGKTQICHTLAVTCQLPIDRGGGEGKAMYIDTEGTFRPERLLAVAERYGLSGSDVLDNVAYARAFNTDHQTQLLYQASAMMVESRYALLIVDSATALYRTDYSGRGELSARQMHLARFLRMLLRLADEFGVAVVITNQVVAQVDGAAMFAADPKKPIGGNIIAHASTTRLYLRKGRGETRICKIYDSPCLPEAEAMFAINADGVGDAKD
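Read-out basis: percent inhibition relative to plate controls and blanks / Assay system: human Rad51 nucleoprotein filaments preassembled on unlabelled ssDNA / Timing: filaments 15 min 37 °C, then compound 30 min / Control set: per-plate controls and blanks / Technique: fluorescence dequenching at 485/520 nm / Compound: 10 µM final, single point / Also added: Fluorescein- and BHQ1-tagged 47-mer duplex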
Each line names hits and unclear results; the compound was inactive in the other large screens. Only some compounds are listed: those with a hit (about 0.81% of all), similar ones and a draw of the others.

Cc1cc(C)nc(SCNC(=O)c2ccccc2)n1	Efa HMGR inh 11 (no result: Pf gametocyte)
CC(C)Cn1c(-c2ccc(Br)cc2)c[nH]c1=S	Calpain2 inh 75
O=C1C=C(/C=C/C2C=CC=CC2)C[C@@H](c2ccc(Cl)cc2)C1 (stereo partly specified)	none (no result: Calpain2 inh, DTT redox prof, Efa HMGR inh, PKD1 inh, Rad51 HR inh)
COc1cc(OC)cc(C(=O)Nc2ccc3c(c2)COC3=O)c1	Calpain2 inh 60 (no result: Pf gametocyte)
CCn1cnc2c(oc3ccccc32)c1=O	Efa HMGR inh 11
COc1ccc(NC(=O)CCC(=O)c2ccc(F)cc2)cc1	none (no result: Calpain2 inh, DTT redox prof, Efa HMGR inh, PKD1 inh, Rad51 HR inh)
CC(=O)N(C)c1ccc(NC(=O)Nc2ccc(C)cc2)cc1	Calpain2 inh 51
COc1ccc(NC(=O)CSc2nc(C)cs2)c(OC)c1	none
O=c1nc(SCc2c(F)cccc2Cl)nc(-c2ccc(Cl)cc2)[nH]1	none (no result: DTT redox prof, Efa HMGR inh, PKD1 inh)
COc1ccc(CN2CCC(=O)N(CCO)CC2)cc1OC	none (no result: Calpain2 inh, DTT redox prof, Efa HMGR inh, PKD1 inh, Rad51 HR inh)
O=C1OCc2cc(NC(=O)C3CCCCC3)ccc21	Calpain2 inh 52 (no result: Pf gametocyte)
O=S(=O)(c1ccc(F)c(F)c1)N1CCN(c2ccccn2)CC1	none (no result: Calpain2 inh, DTT redox prof, Efa HMGR inh, PKD1 inh, Rad51 HR inh)
CSc1nc(-c2ccccc2)cn1-c1ccc(NC(C)=O)cc1	Efa HMGR inh 9.8 (no result: Pf gametocyte)
CCOC(=O)Cc1csc(NC(=O)COc2cccc(C)c2)n1	Efa HMGR inh 18
Cc1ccc2nsnc2c1N	Efa HMGR inh 18
Cn1c2c(c(=O)n(C)c1=O)C(CC(=O)Nc1ccccc1F)C(=O)N2 (stereo unspecified)	none (no result: DTT redox prof, Efa HMGR inh, PKD1 inh)
Cn1c2c(c(=O)n(C)c1=O)C(CC(=O)Nc1ccccc1)C(=O)N2 (stereo unspecified)	Calpain2 inh 92 (no result: Pf gametocyte)
COc1ccc(NC(=S)N(CCN2CCOCC2)Cc2ccccc2F)cc1	Efa HMGR inh 12
Nc1cccc2nsnc12	none (no result: DTT redox prof, Efa HMGR inh, PKD1 inh, Rad51 HR inh)
Cc1cc(C=O)c2c(c1)C=CC1(Oc3ccccc3C(=O)N1C)O2 (stereo unspecified)	Efa HMGR inh 19 (no result: Pf gametocyte, Rad51 HR inh)
CCCCNc1c(N)n(CC(C)C)c(=O)[nH]c1=O	none
O=C(O)/C(=C\c1cccs1)c1ccccc1	Efa HMGR inh 12
CC(=O)Nc1c(C)ccc2nsnc12	none
CCCn1c(=O)c(C(=O)OCC)c(O)c2cc(Br)ccc21	none
O=C(Cn1c(NCCO)nc2ccccc21)c1ccccc1	none (no result: Rad51 HR inh)
O=C(c1ccc(F)cc1)N1CCCC(c2ccccc2)C1 (stereo unspecified)	Efa HMGR inh 13
O=C1NCCCCC1NS(=O)(=O)c1ccc(F)c(F)c1 (stereo unspecified)	none (no result: DTT redox prof, Efa HMGR inh, PKD1 inh, Rad51 HR inh)
COc1ccc(S(=O)(=O)N(C)CC(=O)N2CCCC2)cc1OC	none (no result: Calpain2 inh, DTT redox prof, Efa HMGR inh, PKD1 inh, Rad51 HR inh)
Cc1ccc(C)c(C(=O)NC(C)CCc2ccccc2)c1 (stereo unspecified)	none
Cc1ccc(C(C(=O)NC(C)(C)C)N(Cc2ccc3c(c2)OCO3)C(=O)c2ccc(CN3CCOCC3)o2)o1 (stereo unspecified)	Efa HMGR inh 15
O=C(O[C@@H]1Cc2c(O)cc(O)cc2O[C@@H]1c1cc(O)c(O)c(O)c1)c1cc(O)c(O)c(O)c1	Efa HMGR inh 14 (no result: DTT redox prof, PKD1 inh, Pf gametocyte)
Cc1ccc(NC(=O)Nc2ccc(F)c(Cl)c2)cc1	none
COc1ccc(CC(=O)NNC2=Nc3cccc4cccc2c34)cc1OC	none (no result: DTT redox prof, Efa HMGR inh, PKD1 inh)
O=c1nc(SCc2ccccc2Cl)nc(-c2ccc(Cl)cc2)[nH]1	Calpain2 inh 50 (no result: DTT redox prof, Efa HMGR inh, PKD1 inh)
Cc1cc(C)cc(Nc2c(F)c(F)c(F)c(F)c2C(=O)O)c1	Efa HMGR inh 9.6
O=C(NNC1=Nc2cccc3cccc1c23)c1ccc(Br)cc1	PKD1 inh 50
O=C(NCc1ccc(OC(F)(F)F)cc1)c1cccc2c1C(=O)c1ccc(N3CCCC3)cc1S2(=O)=O	Pf gametocyte 39 (no result: Calpain2 inh, DTT redox prof, Efa HMGR inh, PKD1 inh, Rad51 HR inh)
O=C1c2ccccc2C(=O)c2c1cccc2N(CCO)CCO	none (no result: Calpain2 inh, DTT redox prof, Efa HMGR inh, PKD1 inh, Rad51 HR inh)
Cc1cc(C)cc(Nc2cc(=O)n(C3CCCCC3)c(=O)[nH]2)c1	none (no result: Pf gametocyte)
COc1cc(OC)cc(C(=O)Nc2cccc(C(C)=O)c2)c1	none
O=C(C1c2ccccc2C(=O)N2CCc3ccccc3C12)N1CCN(Cc2ccccc2)CC1 (stereo unspecified)	Efa HMGR inh 49 (no result: Pf gametocyte)
